Laboratory results: ChEMBL document CHEMBL4342526, “Exploration of the Structural Space in 4(3H)-Quinazolinone Antibacterials” (J Med Chem, 2020)
Values after ≈ are worked out from the molar mass of the structure shown.

Tests used:
[1] = tested on: Staphylococcus aureus; assay: Bacteriostatic activity against clindamycin/erythromycin/spectinomycin-resistant mec-positive Staphylococcus aureus NRS70 assessed as log reduction in bacterial count at 0.5 to 16 times MIC by time-kill assay; type: functional
[2] = AUC (0 to last) in ICR mouse at 10 mg/kg, po administered via gavage by UV-UPLC analysis; type: ADME, organism-based; design: dose 10 mg/kg, time 0 - last, route oral; details: in vivo
[3] = tested on: Staphylococcus aureus; assay: (§1) Bactericidal activity against methicillin resistant Staphylococcus aureus NRS70 infected in ICR mouse model of neutropenic thigh infection assessed as log reduction in bacterial count in thigh at 20 mg/kg, sc administered at 8 hrs interval for 3 times starting from 1 hr post infection and measured 24 hrs post infection; type: functional
Method in brief: (§2)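 Female ICR mice (6–8 weeks, 20–25 g) made neutropenic with cyclophosphamide 200 mg/kg ip at 4 and 1 days pre-infection; 0.1 mL NRS70 at 1 × 10^6 CFU/mL in brain heart infusion injected into right thigh; drug in 10% DMSO/90% water sc every 8 h ×3 from 1 h post-infection; thigh CFU counted at 24 h; n = 8/group; mean ± SEM, one-way ANOVA with Tukey test.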

[4] = tested on: Staphylococcus aureus; assay: Selectivity ratio of MIC for Staphylococcus aureus ATCC 29213 in presence of bovine serum albumin to MIC for Staphylococcus aureus ATCC 29213 in absence of bovine serum albumin; type: functional
Method in brief: (§3)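 S. aureus ATCC29213 MIC was run by CLSI microdilution in cation-adjusted Mueller–Hinton broth plus 2% NaCl, with and without 0.5% bovine serum albumin. Compounds were two-fold serially diluted in triplicate, inoculum was 5 × 10^5 CFU/mL, and plates were incubated at 37 °C for 16–20 h. The endpoint was the lowest concentration with no visible growth.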

[5] = AUC (0 to last) in ICR mouse at 10 mg/kg, iv by UV-UPLC analysis; type: ADME, organism-based; design: dose 10 mg/kg, time 0 - last, route intravenous; details: in vivo
Method in brief: (§4)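 Female ICR mice, 6–8 weeks old, 20–25 g. Each received 50 μL by tail-vein injection (5 or 10 mg/kg) of a filter-sterilized 2 or 4 mg/mL solution in 20% DMSO/10% Tween-80/70% water. Terminal blood was collected and plasma harvested by centrifugation. Plasma was precipitated with acetonitrile containing internal standard, and the supernatant was analyzed by C18 UPLC with UV detection at 285 nm.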

[6] = tested on: Staphylococcus aureus; assay: as §1, with “40” for “20”; type: functional; method in brief: as §2
[7] = tested on: Staphylococcus aureus; assay: Antibacterial activity against Staphylococcus aureus ATCC 29213 measured after 16 to 20 hrs in presence of bovine serum albumin by microdilution method; type: functional; method in brief: as §3
[8] = tested on: Staphylococcus epidermidis; assay: Antibacterial activity against Staphylococcus epidermidis ATCC 35547 measured after 16 to 20 hrs by microdilution method; type: functional
Method in brief: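 CLSI broth microdilution; two-fold serial compound dilutions in triplicate in cation-adjusted Mueller–Hinton broth with 2% NaCl, inoculum 5 × 10^5 CFU/mL; 37 °C for 16–20 h; MIC = lowest concentration with no visible growth.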

[9] = Clearance in ICR mouse at 10 mg/kg, iv by UV-UPLC analysis relative to hepatic blood flow; type: ADME, organism-based; details: in vivo; method in brief: as §4
[10] = AUC (0 to infinity) in ICR mouse at 10 mg/kg, iv by UV-UPLC analysis; type: ADME, organism-based; design: dose 10 mg/kg, time infinity, route intravenous; details: in vivo; method in brief: as §4
[11] = tested on: Bacillus licheniformis; assay: Antibacterial activity against Bacillus licheniformis ATCC 12759 measured after 16 to 20 hrs by microdilution method; type: functional
Method in brief: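 CLSI broth microdilution: two-fold serial dilutions in triplicate in cation-adjusted Mueller–Hinton broth with 2% NaCl, inoculum 5 × 10^5 CFU/mL, incubated at 37 °C for 16–20 h. MIC is the lowest concentration preventing visible growth.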

[12] = Elimination half life in ICR mouse at 10 mg/kg, iv by UV-UPLC analysis; type: ADME, organism-based; details: in vivo; method in brief: as §4

In the case of `N#Cc1ccc(/C=C/c2nc3ccccc3c(=O)n2-c2cc(C(=O)O)ccc2F)cc1`, the “log(activity)” value [1] is reported as <3, the AUClast [2] is reported as 840 µg·min/mL and the “log(activity)” value [3] is reported as 0.47. For the same compound, the selectivity ratio [4] was “<=4”, the AUClast [5] was 1290 µg·min/mL and the “log(activity)” value [6] was 0.78. For the same compound, the MIC [7] was 2 µg/mL, the MIC [8] was 0.25 µg/mL (≈ 0.608 µM) and the CL [9] was < 10%. For the same compound, the AUC(0-inf) [10] was 22000 ng·h/mL, the MIC [11] was > 128 µg/mL and the “beta t1/2” value [12] was 13.7 h.
